HIV Rev-RRE inh: inhibitors of HIV-1 Rev-RRE RNA interaction | inhibition, % at 8 µM | Rev peptide-RRE RNA binding, FRET | AID 704 | P05866 | actives 0.79% (n = 97,000);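 active = inhibition above the screen-wide mean plus 3 SD, cut at about 35% in these data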;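 note: 0% = median DMSO wells and 100% = median Neomycin B control wells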
Target sequence (P05866 whole entry, looked up): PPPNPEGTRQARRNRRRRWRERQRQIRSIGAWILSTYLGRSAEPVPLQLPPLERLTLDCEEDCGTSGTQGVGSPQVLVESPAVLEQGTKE
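Assay system: labelled RRE RNA duplex and labelled Rev peptide / Medium: HEPES pH 7.5 salt buffer with EDTA / Reagent: labelled Rev peptide / Schedule: 5 + 15 min at 25 °C / Signal: FRET, excitation 480 nm, emission 540 nm donor and 671 nm acceptor / Benchmarks: DMSO and neomycin B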
CYP2C9 inh: blocks human cytochrome P450 2C9 | CYP2C9 Supersomes, luciferin-H conversion, luminescence | inhibition, % at 5 µM | actives 20% (n = 96,000) | AID 777;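 active = blocking of liver enzyme CYP2C9 beyond about 50% at 5 µM, limit read from the data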
CYP2C19 activ: cytochrome P450 2C19 (human) activation | P33261 | recombinant CYP2C19, luciferin-H EGE luminescence; active compounds read high; 0 = fully inhibited enzyme, 1 = untreated enzyme | activation factor at 5 µM | 96,000 tested, under 10 active | AID 1025;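 active = activation factor of at least 2 at 5 µM in the primary screen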;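 note: 0 = wells with 2.5 mM tranylcypromine and 1 = vehicle-only wells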
CYP2C19 inh: blocks human cytochrome P450 2C19 | P33261 | inhibition, % at 5 µM | CYP2C19 Supersomes, luciferin-H EGE luminescence, 30 min | actives 21% (n = 96,000);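 active = CYP2C19 inhibition above a set limit at 5 µM in the primary screen, cut at about 50% in these data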;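 note: plate controls were negative control wells for no effect and 2.5 mM tranylcypromine positive control for full effect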
CYP2C9 act: increases human cytochrome P450 2C9 activity. P11712. recombinant CYP2C9, luciferin-H conversion, luminescence; active compounds read high; factor 1 = untreated enzyme, 0 = blocked. activation factor at 5 µM. actives 1.4% (n = 96,000). AID 1024;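 active = activation factor of 2 or more for CYP2C9 at a 5 µM dose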;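 note: 0 = sulfaphenazole-blocked wells and 1 = vehicle-only wells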
Cav3 T inh: blocks human Cav3.2 T-type calcium channel; B-score at 10 µM; O95180; Cav3.2-expressing cells, Fluo-4 calcium fluorescence FDSS; active compounds read low; actives 4% (n = 100,000); AID 449739;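 active = single-dose well whose peak fluorescence ratio is a statistical outlier from its plate by either plate-standardised score or position-corrected B-score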
Active calls of the source: *; [ ] = remark or other dose. Compounds with a hit are over-represented: about 27% of the library has one in this group of screens.

Results for CCN(CC)C(=O)c1sc2nc(-c3ccncc3)[nH]c(=O)c2c1C ?
HIV Rev-RRE inh: 8.9; CYP2C9 inh: 20.8; CYP2C19 activ: 0.4; CYP2C19 inh: 62.8*; CYP2C9 act: 0.8

What do the screens show for `CC(=O)c1ccc(NC(=O)CSc2nnc(-c3ccoc3C)n2Cc2ccccc2)cc1`?
HIV Rev-RRE inh: 9.3; CYP2C9 inh: 34.0; CYP2C19 activ: 0.8; CYP2C19 inh: 20.9; CYP2C9 act: 0.7; Cav3 T inh: -2.4

Results for CCOC(=O)c1sc(NC(=O)c2ccc3ncsc3c2)nc1C ?
CYP2C9 inh: -4.0; CYP2C19 activ: 1; CYP2C19 inh: -2.4; CYP2C9 act: 1; Cav3 T inh: -0.429

How did O=C(CN(Cc1ccccc1)C(=O)CCC(=O)Nc1nccs1)NCc1ccco1 do in these assays?
CYP2C9 inh: 26.5; CYP2C19 activ: 0.4; CYP2C19 inh: 60.6*; CYP2C9 act: 0.7

How did Cc1cc(C(=O)CSc2nnc(Nc3ccccc3)s2)c(C)n1CC1CCCO1 (configuration not stated) do in these assays?
HIV Rev-RRE inh: -1.6; CYP2C9 inh: 19.1; CYP2C19 activ: 0.9; CYP2C19 inh: 9.1; CYP2C9 act: 0.8; Cav3 T inh: -1.56

How did COC(=O)CSC1=C(C#N)C(c2sccc2C)CC(=O)N1 (configuration not stated) do in these assays?
HIV Rev-RRE inh: 7.0; Cav3 T inh: 1.49

Results for Cc1cc(NCc2ccccc2)nc(-c2ccccc2O)n1 ?
HIV Rev-RRE inh: 12.8; CYP2C9 inh: 65.4*; CYP2C19 activ: 0.7; CYP2C19 inh: 29.7; CYP2C9 act: 0.3; Cav3 T inh: -0.815

How did CCN(CC)S(=O)(=O)c1ccc(NC(=O)CN(c2ccc(OC)cc2OC)S(C)(=O)=O)cc1 do in these assays?
HIV Rev-RRE inh: 3.8; CYP2C9 inh: 100.0*; CYP2C19 activ: 0.1; CYP2C19 inh: 85.9*; CYP2C9 act: 0; Cav3 T inh: -6.62*

How did CCOC(=O)C1CCN(C(=O)Cc2c(C(=O)O)n(CC)c3ccccc23)CC1 do in these assays?
CYP2C9 inh: 1.3; CYP2C19 activ: 1.1; CYP2C19 inh: -7.9; CYP2C9 act: 1; Cav3 T inh: 1.03

What do the screens show for `CC1(C2(O)CC(c3ccccc3)ON2)CCCCC1` (configuration not stated)?
HIV Rev-RRE inh: 9.8; CYP2C9 inh: 15.7; CYP2C19 activ: 0.5; CYP2C19 inh: 53.7*; CYP2C9 act: 0.8; Cav3 T inh: -0.0476

Results for C(=N\n1cnnc1)/c1ccc(OC2CSC2)cc1 ?
HIV Rev-RRE inh: 2.8; CYP2C9 inh: 85.3*; CYP2C19 activ: 0.1; CYP2C19 inh: 92.9*; CYP2C9 act: 0.1; Cav3 T inh: -2.27

How did CCc1cc(OCCCSc2nc(C)cc(=O)[nH]2)ccc1Cl do in these assays?
HIV Rev-RRE inh: 5.9; CYP2C9 inh: 9.0; CYP2C19 activ: 0.3; CYP2C19 inh: 69.6*; CYP2C9 act: 0.9; Cav3 T inh: 2.18

What do the screens show for `CCOC(=O)CN1C(=O)C(O)(C2CCc3ccccc3C2=O)c2ccccc21` (configuration not stated)?
HIV Rev-RRE inh: 9.5; CYP2C9 inh: 15.2; CYP2C19 activ: 0.3; CYP2C19 inh: 73.1*; CYP2C9 act: 0.8; Cav3 T inh: -1.75

How did CCn1c(SCC(=O)Nc2cccc(F)c2)nc2c(c1=O)SC(C)C2 (configuration not stated) do in these assays?
HIV Rev-RRE inh: 1.5; Cav3 T inh: 0.752

Results for CC(C)Sc1nc(N2CCOCC2)c2c3c(sc2n1)COC(C)(C)C3 ?
HIV Rev-RRE inh: 4.8; CYP2C9 inh: 57.6*; CYP2C19 activ: 0.6; CYP2C19 inh: 36.3; CYP2C9 act: 0.4; Cav3 T inh: -3.82

How did CCOC(=O)c1ccc(Nc2nc(C(=O)OCC)nc3ccccc23)cc1 do in these assays?
HIV Rev-RRE inh: 3.9; CYP2C9 inh: 36.7; CYP2C19 activ: 0.4; CYP2C19 inh: 56.5*; CYP2C9 act: 0.6; Cav3 T inh: 1.55

Results for O=C(Nc1ccc(S(=O)(=O)Nc2nccs2)cc1)C1CCCCC1 ?
CYP2C9 inh: 0.6; CYP2C19 activ: 1.2; CYP2C19 inh: -16.4; CYP2C9 act: 1; Cav3 T inh: 0.327

Screening data from PubChem.
